# TRPC4 block – TRPC4 (mouse) channel inhibition; HEK293 TRPC4beta/mu-opioid, DAMGO-evoked Fluo4 calcium flux; hits give low values; B-score at 10 µM; hit rate 0.39% among 300,000;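 active = B-score over 3 SD under the library average, no early fluorescence shift, positive overall ratio signal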
# Target sequence (Q9QUQ5 whole entry, looked up): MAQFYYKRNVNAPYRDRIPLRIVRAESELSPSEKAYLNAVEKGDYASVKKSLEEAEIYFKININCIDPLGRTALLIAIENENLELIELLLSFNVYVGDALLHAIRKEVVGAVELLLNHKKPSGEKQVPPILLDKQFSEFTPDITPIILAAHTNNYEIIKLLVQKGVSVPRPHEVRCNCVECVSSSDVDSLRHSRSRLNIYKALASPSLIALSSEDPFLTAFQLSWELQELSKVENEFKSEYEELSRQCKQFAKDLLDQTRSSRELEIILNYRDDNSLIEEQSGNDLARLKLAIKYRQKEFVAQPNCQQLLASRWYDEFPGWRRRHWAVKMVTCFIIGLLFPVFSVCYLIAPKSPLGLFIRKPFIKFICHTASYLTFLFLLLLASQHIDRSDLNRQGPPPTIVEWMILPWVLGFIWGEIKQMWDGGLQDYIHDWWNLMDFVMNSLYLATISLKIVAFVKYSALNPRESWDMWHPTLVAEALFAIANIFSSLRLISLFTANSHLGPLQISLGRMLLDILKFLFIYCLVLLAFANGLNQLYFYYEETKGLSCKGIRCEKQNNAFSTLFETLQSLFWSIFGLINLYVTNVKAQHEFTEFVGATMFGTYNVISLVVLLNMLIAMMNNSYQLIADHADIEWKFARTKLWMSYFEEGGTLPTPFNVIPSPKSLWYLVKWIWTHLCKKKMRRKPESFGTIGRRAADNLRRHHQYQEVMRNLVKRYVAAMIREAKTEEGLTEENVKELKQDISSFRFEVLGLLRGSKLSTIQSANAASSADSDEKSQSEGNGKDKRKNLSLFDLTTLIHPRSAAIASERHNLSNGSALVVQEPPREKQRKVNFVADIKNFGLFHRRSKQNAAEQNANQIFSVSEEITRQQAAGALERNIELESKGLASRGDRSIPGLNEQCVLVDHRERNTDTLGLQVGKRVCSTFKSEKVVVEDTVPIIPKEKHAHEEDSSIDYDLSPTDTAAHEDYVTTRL
#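 material = TRPC4beta/mu-opioid receptor HEK293 cell line | probe or stimulus = sequential submaximal and maximal DAMGO stimulation | compound dosing = one concentration per compound | measured by = Fluo4 Ca2+ flux fluorescence | evaluation = integrated fluorescence ratio relative to baseline, converted to per-well B score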
# TRPC6 inhibitor – blocks the mouse TRPC6 cation channel; Q61143; HEK293-TRPC6, membrane potential dye, ACh-evoked depolarization; hits give low values; B-score at 10 µM; hit rate 1.1% among 310,000;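 active = B-score under library mean minus 3 SD, initial fluorescence not abnormally high, positive integrated signal ratio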;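 also: B-score derived from integrated fluorescence ratio over the kinetic read; more negative B-score means stronger inhibition of depolarization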
# TRPC4 agonist – TRPC4 (mouse) channel activation; hit rate 0.49% among 310,000; HEK293 TRPC4beta/mu-opioid, Fluo4 calcium fluorescence; hits give high values; Q9QUQ5; B-score at 10 µM;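 active = B-score above 5 SD of library B-scores, and initial fluorescence ratio not above library mean plus 5 SD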;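 also: positive B-score marks a calcium rise read as TRPC4 activation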
#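 Material: HEK293 stable line with TRPC4beta plus mu-opioid receptor; technique: Fluo4 calcium-sensitive dye fluorescence, kinetic, 1 Hz baseline; timing: Fluo4 dye loading 45 min at room temperature, 110 s recording; controls: assay buffer as low control, maximal DAMGO as high control; read-out: integrated baseline-normalised fluorescence ratio, converted to per-well B score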
# TRPC6 activator – activators of mouse TRPC6 channel; Q61143; HEK293-TRPC6 membrane potential dye fluorescence; hits give high values; B-score at 10 µM; hit rate 0.13% among 310,000; AID 2550;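 active = B-score of the integrated fluorescence ratio above library mean plus 3 SD, and starting fluorescence ratio within library mean plus 5 SD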;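 also: higher score means more depolarization so channel activation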
# TRPC4 PAM – allosteric potentiators of mouse TRPC4 channel. hit rate 0.42% among 310,000. HEK293 TRPC4beta/mu-opioid, DAMGO EC20, Fluo-4 Ca2+ flux; hits give high values. B-score at 10 µM. AID 2227. Q9QUQ5;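 active = B-score of calcium response area above 5 SD of library B-scores, with initial fluorescence ratio within 5 SD of library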;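 also: B-score of integrated fluorescence ratio over time as area under calcium response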
# TRPC4 spec 2 – mouse TRPC4 off-target activity of TRPC6 inhibitors, second screen; AID 2776; inhibition, % at 10 µM; HEK293 TRPC4/MOR, membrane potential dye fluorescence; channel activated by saturating DAMGO dose; hit rate 42% among 920; shares compounds with TRPC6 inhibitor;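 active = compounds whose fluorescence signal differed from control wells by over 3 SD, either direction, in both duplicate plates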
# TRPC4 spec – tests whether TRPC6 inhibitors also affect mouse TRPC4; shares compounds with TRPC6 inhibitor; HEK293 TRPC4/mu-opioid, membrane potential fluorescence; activity change, negative = inhibition, % at 10 µM; hit rate 61% among 920; AID 2777;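 active = rise or fall in signal beyond 3 SD of buffer-only wells in both replicate plates, either sign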;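 also: integrated kinetic ratio of fluorescence range over baseline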
# HEK293 MPD ctr 2-1 – second check of TRPC6 inhibitor effects in parental HEK293 cells. parental HEK293 membrane potential dye fluorescence; maximal acetylcholine challenge after compound addition. AID 2779. signal change vs control, % at 10 µM. hit rate 31% among 920. shares compounds with TRPC6 inhibitor;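 active = membrane potential signal moving either way by over 3 SD of the maximum-effect control, in both duplicate plates, meaning non-specific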
# HEK293 MPD ctr-1 – checks TRPC6 inhibitor effects in parental HEK293 cells; shares compounds with TRPC6 inhibitor; parental HEK293 membrane potential dye fluorescence; membrane potential signal change, % at 10 µM; hit rate 60% among 920; AID 2780;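 active = membrane potential signal shifting up or down by more than 3 SD of buffer-only wells, on both duplicate plates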
# HEK293 MPD ctr-2 – counter-screen for TRPC6 modulators: effect in parental HEK293 cells | shares compounds with TRPC6 inhibitor | membrane potential dye fluorescence | membrane potential signal change, % at 10 µM | hit rate 51% among 2,400;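 active = membrane potential signal moves up or down beyond 5 SD from buffer-only wells, on both duplicate plates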
# HEK293 MPD ctr 2-2 – second check of TRPC6 modulator effects in parental HEK293 cells; AID 488926; hit rate 14% among 2,400; membrane potential dye fluorescence; after compound, maximal acetylcholine stimulation; inhibition, % at 10 µM; shares compounds with TRPC6 inhibitor;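 active = membrane potential signal drops by more than 5 SD from the mean control signal, in both duplicate plates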;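 also: plate controls were acetylcholine ECmax control wells for no effect and buffer only wells for full effect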
# TRPC4 ctr mod – mouse TRPC4 off-target activity of TRPC6 modulators | percent change from control (negative = decrease, positive = increase), % at 10 µM | shares compounds with TRPC6 inhibitor | HEK293 TRPC4/mu-opioid, membrane potential fluorescence | hit rate 69% among 2,400;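 active = membrane potential signal moved up or down beyond 5 SD of buffer control wells, in both duplicate plates, actives on both sides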;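 also: plate controls were assay buffer wells for no effect and DAMGO maximal-effect wells for full effect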
# TRPC4/MOR inh 2 – mouse TRPC4 off-target activity of TRPC6 modulators, second screen; HEK293 TRPC4/mu-opioid, membrane potential dye fluorescence; stimulated with maximal-effect DAMGO; shares compounds with TRPC6 inhibitor; hit rate 55% among 2,400; inhibition, % at 10 µM;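 active = drop in membrane potential signal beyond 5 SD of the control wells in both duplicate plates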;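 also: TRPC4 counter screen for TRPC6 hits run under conditions tuned for TRPC6 not TRPC4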
# TRPC6 inh conf – confirmation of mouse TRPC6 inhibitors; hit rate 43% among 3,300; AID 488960; inhibition, % at 10 µM; HEK293-TRPC6, membrane potential dye, ACh-evoked depolarization; shares compounds with TRPC6 inhibitor;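 active = fluorescence ratio falls more than 5 SD below the full-stimulation control mean, in both duplicate runs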;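 also: integrated fluorescence ratio of peak minus minimum over baseline after agonist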
# TRPC6 act conf – confirmation of mouse TRPC6 activators; shares compounds with TRPC6 inhibitor; HEK293-TRPC6 membrane potential dye fluorescence, FDSS; activation, % at 10 µM; hit rate 11% among 2,800;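 active = ratio signal rise beyond 5 SD above unstimulated control wells' mean, seen in both duplicate runs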;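 also: plate controls were buffer EC0 wells for no effect and acetylcholine ECmax response for full effect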
# Starred values were filed as active, the others as inactive; i = inactive; . = no result given. Sampled rows, rich in hits. Any-hit rate of the full collection: about 2.3%.
SMILES,TRPC4 block,TRPC6 inhibitor,TRPC4 agonist,TRPC6 activator,TRPC4 PAM,HEK293 MPD ctr-2,HEK293 MPD ctr 2-2,TRPC4 ctr mod,TRPC4/MOR inh 2,TRPC6 inh conf,TRPC6 act conf,others
CCOC(=O)N1CCC(N2CCN(CCC(C)C)C(CCO)C2)CC1 (stereo not given),i,-7.6*,i,i,i,.,.,.,.,64%*,.,TRPC4 spec 2=i;TRPC4 spec=9.0%*;HEK293 MPD ctr 2-1=-4.0%*;HEK293 MPD ctr-1=1.5%*
Cc1cc(C)nc(N2CCCC(CCC(=O)NCc3ccc(F)c(F)c3)C2)n1 (stereo not given),i,i,i,i,i,.,.,.,.,.,.,
COc1cc2c(cc1OC)C(c1ccc(-c3ccccc3Cl)o1)=NCC2,i,-6.2*,i,i,i,-190%*,i,-48%*,52%*,40%*,i,
CC(C)CNC(=O)COc1ncnc2sccc12,i,i,i,i,i,.,.,.,.,.,.,
NCCc1ccc(O)c(O)c1,i,-5.3*,i,i,i,i,i,i,i,i,i,
COc1ccc(Nc2nc(NCC3CCCO3)c3ccccc3n2)c(OC)c1 (stereo not given),-6*,-9.8*,i,i,i,.,.,.,.,75%*,i,TRPC4 spec 2=48%*;TRPC4 spec=-16%*;HEK293 MPD ctr 2-1=i;HEK293 MPD ctr-1=-223%*
CCCCn1cnc2sc3c(c2c1=N)CCCC3,i,-7.1*,i,i,i,.,.,.,.,i,i,TRPC4 spec 2=62%*;TRPC4 spec=-17%*;HEK293 MPD ctr 2-1=i;HEK293 MPD ctr-1=-228%*
CN(C)CCCNC1CS(=O)(=O)CC1O (stereo not given),i,-7.2*,i,i,i,.,.,.,.,i,i,TRPC4 spec 2=i;TRPC4 spec=i;HEK293 MPD ctr 2-1=i;HEK293 MPD ctr-1=i
Cc1ccccc1OCCCCCCN1CCNCC1,i,-8.2*,i,i,10*,.,.,.,.,i,i,TRPC4 spec 2=54%*;TRPC4 spec=1.8%*;HEK293 MPD ctr 2-1=i;HEK293 MPD ctr-1=4.1%*
NCCCC(=O)N1c2ccccc2Sc2ccccc21,i,-6.9*,i,i,i,.,.,.,.,i,i,TRPC4 spec 2=i;TRPC4 spec=i;HEK293 MPD ctr 2-1=i;HEK293 MPD ctr-1=i
CCCN1C(=S)SC(C)(C)C1/[N+]([O-])=C/c1cccnc1 (stereo not given),i,i,i,i,i,.,.,.,.,.,.,
CCOc1ccc(NC(=S)NCc2ccco2)cc1,i,i,i,i,i,.,.,.,.,.,.,
CC(C)CCN1C(=O)CCC1(C)C(=O)NC1CCCCCC1 (stereo not given),i,-5.8*,i,i,i,128%*,i,26%*,i,i,.,
O=C(Cn1nnc(-c2ccccc2)n1)c1ccccc1,i,i,i,i,i,.,.,.,.,.,.,
CCOC(=O)C1(CCOc2ccccc2)CCN(Cc2ccc(OC)cc2)CC1,i,i,94*,i,i,.,.,.,.,.,.,
Cc1cc(C[n+]2cc(Cl)ccc2N)c2ncccc2c1,i,i,i,i,i,.,.,.,.,.,.,
CCc1ccc2nc(N(CCCN(C)C)C(=O)c3ccc(S(=O)(=O)N4CCCC4)cc3)sc2c1,i,i,i,i,i,.,.,.,.,.,.,
CCC(=O)NC(=S)Nc1ccc(N2CCN(C(=O)c3ccc(Cl)cc3)CC2)cc1,i,i,i,i,i,.,.,.,.,.,.,
CCC1CCCCN1CC(O)Cn1c2ccccc2n2c(=O)cc(C)c(C#N)c12 (stereo not given),i,-7.8*,i,i,i,.,.,.,.,57%*,i,TRPC4 spec 2=78%*;TRPC4 spec=i;HEK293 MPD ctr 2-1=i;HEK293 MPD ctr-1=-153%*
COCCNc1ccc(-c2nn(C)c(=O)c3ccccc23)cc1[N+](=O)[O-],i,i,i,i,i,.,.,.,.,.,.,
COc1cc(/C=N/Nc2ccccn2)ccc1O,i,i,i,i,i,.,.,.,.,.,.,
Cc1ccc(-n2nc3c(=O)n(CCCC(=O)NCc4cccc(F)c4)nc(C)c3c2C)cc1,i,i,i,i,i,.,.,.,.,.,.,
COc1cc(CN2CCCC(N3CCN(c4ccccc4C)CC3)C2)ccc1O (stereo not given),i,i,i,i,i,.,.,.,.,.,.,
c1csc(COc2ccccc2CNC2CCCCC2)c1,-10*,-11*,i,13*,i,514%*,120%*,109%*,90%*,111%*,163%*,
COc1ccc(C2=Nn3c([n+](C)c4ccccc43)SC2)cc1,i,-7.1*,i,i,i,.,.,.,.,109%*,i,TRPC4 spec 2=66%*;TRPC4 spec=-20%*;HEK293 MPD ctr 2-1=-36%*;HEK293 MPD ctr-1=-338%*
SMILES,TRPC4 block,TRPC6 inhibitor,TRPC4 agonist,TRPC6 activator,TRPC4 PAM,HEK293 MPD ctr-2,HEK293 MPD ctr 2-2,TRPC4 ctr mod,TRPC4/MOR inh 2,TRPC6 inh conf,TRPC6 act conf,others
COc1cccc(-c2nc(NCCN3CCOCC3)c3ccccc3n2)c1O,i,i,i,i,i,.,.,.,.,.,.,
C[n+]1ccc(/C=N/Nc2nc(Cl)c(C#N)c(Cl)c2Cl)cc1,i,-7.6*,i,i,i,.,.,.,.,62%*,i,TRPC4 spec 2=66%*;TRPC4 spec=i;HEK293 MPD ctr 2-1=-108%*;HEK293 MPD ctr-1=i
O=C(NC1CC(=O)N(c2cccc(F)c2)C1)N1CCN(C(=O)c2ccco2)CC1 (stereo not given),i,i,i,i,i,.,.,.,.,.,.,
O=C1CCN(Cc2ccc(O)cc2)CCN1[C@H](CO)c1ccccc1,i,i,i,i,i,.,.,.,.,.,.,
CN(C)C(C)(C)/C=C/C(O)(c1ccccc1)c1ccccc1,i,-8*,i,i,i,.,.,.,.,54%*,i,TRPC4 spec 2=i;TRPC4 spec=i;HEK293 MPD ctr 2-1=-7.0%*;HEK293 MPD ctr-1=0.3%*
Cc1ccc(/C=C2\C(=N)N3N=C(CC(=O)N4CCCCC4)SC3=NC2=O)cc1,i,i,i,i,i,.,.,.,.,.,.,

# Compound activity (PubChem BioAssay)
